KCC2 mod: modulators of human KCC2 chloride dependent transport. AID 1456. 2.2% of 190,000 active. KCC2 cells, thallium flux FluoZin-2 fluorescence. B-score of Tl+ flux slope (higher = more flux/activation; lower = inhibition) at 10 µM. Q9H2X9;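 active means thallium flux slope and its plate-corrected score both differing from the plate sample mean at a set confidence after two filtering rounds, in either direction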;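 further: slope of fluorescence scaled to starting intensity during 10 to 20 s after thallium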
SKKanGAS inh: blocks kanamycin growth of S. pyogenes SKKanGAS strain. BacTiter-Glo, 6 h. inhibition, % at 7.5 µM. 1.3% of 300,000 active;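 active means mean replicate score, as percent of positive control median, at least 50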;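 further: strain carries kanamycin resistance gene driven by streptokinase promoter and grows in 40 µg/ml kanamycin; loss of luminescence reflects streptokinase promoter inhibition or plain growth inhibition; 0% = median of DMSO wells and 100% = positive control at its reference dose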
Ins promoter up: MIN6 insulin promoter up-regulation; 0.3% of 190,000 active; MIN6 insulin promoter-GFP reporter, high-content imaging; active compounds read high; z-score at 5 µM;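 active means z-score above 3 at 5 µM with at least 500 cells counted in the well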
WT yeast gro inh: growth inhibition of WT yeast, mitochondrial fusion screen; mitochondrial fusion phenotypic screen, WT strain; inhibition, % at 10 µM; 2.1% of 190,000 active; AID 1362; in the data active means inhibition above about 58%; tested in S. cerevisiae
Autophagy HCS: modulators of autophagy; calls only at 10 µM (by protocol); 0.98% of 190,000 active; MEF GFP-LC3 puncta imaging; test concentration mostly 10 µM;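 active means percentage of spot-positive cells more than 3 SD above its plate mean, without a fluorescence outlier flag or 80% toxicity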;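 further: spot-positive cell cutoff set from DMSO-treated cells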
Rad51 HR inh: Rad51 (human) homologous recombination inhibition; Q06609; hRad51 DNA strand exchange, fluorescence dequenching; 0.085% of 200,000 active; inhibition, % at 10 µM;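 active means inhibition above 40% at the single screening dose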;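 further: 0% = DMSO control wells and 100% = blanks with heterologous ssDNA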
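Material: Human Rad51 nucleoprotein filaments preassembled on unlabelled ssDNA | Also added: Labelled 47-mer dsDNA for strand exchange | Dosing: Single dose, 10 µM final compound | Schedule: 30-min compound preincubation and 15-min exchange, both room temperature | Technique: Fluorescence dequenching at 485/520 nm | Measure: Percent inhibition relative to plate controls and blanks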
Active calls of the source: *; i = inactive; . = no result given; + = active, no number. A selection: hits, their analogues and other compounds. The true share with any hit is near 4.2%.

SMILES	KCC2 mod	SKKanGAS inh	Ins promoter up	WT yeast gro inh	Autophagy HCS	Rad51 HR inh
O=C1CS/C(=N/N=C/c2c[nH]c3ccccc23)N1	-0.55	-1	0.26	.	.	12
CC(=O)Oc1c(I)cc(I)cc1C(=O)Nc1ccc(Cl)cc1	.	124*	.	.	.	.
O=C(Nc1ccc(NC(=O)C2CCCCC2)nc1)c1cccc(F)c1	.	4	.	.	.	.
CCOc1ccc(NC(=O)N2CCC(c3nc4ccccc4[nH]3)CC2)cc1	-0.039	-15	0.27	-9	i	19
CCCC(=O)NC(c1ccc(Cl)cc1Cl)c1ccc2cccnc2c1O (stereo not drawn)	.	89*	.	.	.	.
Cc1cc(C)c2c(c1)NC(c1cc3c(cc1Br)OCO3)C1CC=CC21 (stereo not drawn)	0.18	51*	0.55	55	i	-5
COc1ccc(Cn2c(/C=C/c3ccccc3)nc3ccccc32)cc1	-0.0072	14	.	21	i	-1
C[C@H]1COC2=C1C(=O)C(=O)c1c2ccc2c1CCCC2(C)C	-0.049	86*	0.83	74*	i	-7
O=S(=O)(Nc1ccc(-c2csc(-c3ccccc3)n2)cc1)c1ccc(F)cc1	.	98*	0.8	92*	i	-1
COc1cc(CNCCCN2CCOCC2)cc(Cl)c1OCC(=O)NC(C)(C)C	.	0	.	.	.	.
C1=CCN(Cc2ccccc2)C1	.	-1	.	.	.	.
CCOCCCN(C(=O)CCC(=O)Nc1cc(C)on1)C(C(=O)NC(C)(C)C)c1ccccc1Cl (stereo not drawn)	.	-2	.	.	.	.
COC(=O)c1ccc(C)c(NS(=O)(=O)c2ccc(C)c([N+](=O)[O-])c2)c1	-0.63	2	1.2	-27	i	-1
O=C(CCC(=O)N1CCSc2ccccc21)NC1CCCCC1	.	-2	.	.	.	.
CCn1c(=S)[nH]c2nc3c(cc2c1=O)CCCC3	42*	11	-0.56	-2	i	9
Nc1ccc2c(c1)OC1(CCCC1)O2	0.33	-1	0.17	7	i	-14
COc1ccccc1/C=C/C(=O)OCCN1C(=O)c2ccccc2C1=O	.	-11	.	.	.	.
CC(/C=C/c1ccc(N(C)C)cc1)=N/N=C1/NC(=O)CC(C(=O)Nc2ccc(Cl)cc2)S1 (stereo not drawn)	0.48	95*	1.4	19	i	3
CCOC(=O)c1cc(-c2ccccc2)sc1NC(=S)Nc1cc(C)ccn1	.	5	0.24	-5	+	.
CC(C)C(NC(=O)C(c1ccccc1)c1ccccc1)c1nc2ccccc2[nH]1 (stereo not drawn)	1.3	79*	.	2	i	-3
CCCCNC(=O)N1c2ccccc2CC1C (stereo not drawn)	0.04	-6	0.01	8	i	9
Cc1nc(-c2cccc(NS(=O)(=O)c3ccc4ccccc4c3)c2)cs1	-1.1	38	-0.45	60*	i	-5
COCc1ccc(CN2CCc3c([nH]c4ccccc34)C2CC(C)C)o1 (stereo not drawn)	-0.84	-2	.	6	i	.
O=C(N[C@H](CO)[C@H](O)c1ccc([N+](=O)[O-])cc1)C(Cl)Cl	.	101*	.	.	.	1
COc1ccc(-c2cc3nc4n(c(=O)c3s2)CCC4)cc1	.	99*	1.8	8	i	4
SMILES	KCC2 mod	SKKanGAS inh	Ins promoter up	WT yeast gro inh	Autophagy HCS	Rad51 HR inh
COc1cccc(SCc2noc(C(=O)NCCN(C)C)c2C(=O)NCCN(C)C)c1	.	0	.	.	.	-5
COc1ccccc1C1(CCNS(=O)(=O)c2ccc(C)cc2)CCOC(C(C)C)C1 (stereo not drawn)	-0.016	-5	-0.48	59*	i	-5
CC(C)C(=O)NC(=S)/C=C1/N(C)c2ccccc2C1(C)C	.	-3	-2.2	0	i	12
Cc1nc2cc(NS(=O)(=O)c3c(C)c(C)cc(C)c3C)ccc2s1	-1.4	10	.	69*	i	-3
Cc1[nH]n(-c2cccc3ccccc23)c(=O)c1/C=N/c1sc2c(c1C#N)CCC2	26*	3	1.9	-4	i	-33
N#Cc1c(-c2ccccc2Cl)c2c([nH]c1=O)-c1ccccc1OC2	-0.36	15	-0.01	.	.	-8
CCC(C)c1ccc(NC(=S)Nc2ccc(OC)cc2)cc1 (stereo not drawn)	-0.72	5	0.07	72*	i	4

Assay outcomes as filed in PubChem BioAssay.
